From PubChem
PKA-R1A act – PKA-R1A complex activation; P00514+P68181; PKA-R1A dissociation, Cy5-IP20 fluorescence polarization; scaled: DMSO 0%, 113 µM cGMP 100%; activation, % at 11.4 µM; actives 0.083% (n = 340,000); AID 504707;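 active means percent activation above the mean of all tested compounds plus 3 SD, cut at about 19% in these data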;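 further: higher means more PKAc released from R1A so a rise in polarization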
HNF4A DNA FP – change in binding of human HNF4 alpha to DNA | P41235 | HNF4a-FITC DNA binding, fluorescence polarization, 1 h | activity change, % at 10 µM | actives 0.3% (n = 360,000) | AID 1224865; in the data active means activity change above about 30%, passing the limit was not always enough
CSN inh – CSN deneddylation inhibition | inhibition, % at 12.5 µM | actives 0.38% (n = 360,000) | Purified CSN, SCF-Nedd8-OG deneddylation, fluorescence polarization;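 active means pattern-corrected inhibition above about 35%, with an unprinted fluorescence ratio check between 0.5 and 1.5, limit read from the data, passing the limit was not always enough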
Target sequence (Q92905 whole entry, looked up, one chain of several): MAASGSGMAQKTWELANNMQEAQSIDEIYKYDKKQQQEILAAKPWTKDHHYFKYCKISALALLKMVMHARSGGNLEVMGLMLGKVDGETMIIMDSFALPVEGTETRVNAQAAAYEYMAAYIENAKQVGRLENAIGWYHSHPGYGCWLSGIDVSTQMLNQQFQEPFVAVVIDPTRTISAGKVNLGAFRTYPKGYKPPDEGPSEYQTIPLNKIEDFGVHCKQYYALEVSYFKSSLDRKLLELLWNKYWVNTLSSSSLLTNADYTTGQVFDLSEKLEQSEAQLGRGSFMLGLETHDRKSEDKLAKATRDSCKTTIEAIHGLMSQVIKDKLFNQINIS
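Material: human Csn5 produced in HEK293T cells; Input: enzyme 0.24 nM; Reagent: SCFSkp2-Nedd8OG substrate at 10 nM final; Dosing: 12.5 µM compound; Incubation: 90 min reaction at room temperature; Detection: fluorescence polarization of the substrate; Evaluation: % inhibition of substrate cleavage by Csn5; Control set: substrate-only high control, full reaction low control.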
Rpn11 inh – blocks the human proteasome subunit Rpn11; O00487; human 26S proteasome, Ub4-pepOG fluorescence polarization; 20S core pre-blocked with epoxomicin; calls only at 20 µM; actives 0.59% (n = 360,000);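 active means inhibition at 20 µM, scaled to each plate's controls, above about 33%, limit read from the data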
Target sequence (O00487 whole entry, looked up): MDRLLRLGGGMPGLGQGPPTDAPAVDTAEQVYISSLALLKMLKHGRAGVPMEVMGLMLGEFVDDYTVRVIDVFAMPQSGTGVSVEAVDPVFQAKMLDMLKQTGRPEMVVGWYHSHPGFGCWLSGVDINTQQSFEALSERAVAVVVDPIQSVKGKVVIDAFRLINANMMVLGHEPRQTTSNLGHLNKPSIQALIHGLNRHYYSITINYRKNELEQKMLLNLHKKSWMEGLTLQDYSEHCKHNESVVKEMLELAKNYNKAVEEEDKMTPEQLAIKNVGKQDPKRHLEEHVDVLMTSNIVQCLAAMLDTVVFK
PKA-R2B act – activators of human PKA-R2B complex | P22694+P31323 | PKA-R2B holoenzyme dissociation, Cy5-IP20 fluorescence polarization; R2B truncated from residue 108, S112A mutant; 0% DMSO only, 100% 113 µM cGMP | activation, % at 11.4 µM | actives 0.079% (n = 340,000) | AID 504700;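 active means activation above a cutoff set at the mean over all compounds plus 3 SD, cut at about 18% in these data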;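 further: higher means more holoenzyme dissociation and a rise in polarization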
TPT1 inh – blocks Candida albicans tRNA 2'-phosphotransferase; actives 0.81% (n = 300,000); recombinant caTPT1, FP RNA substrate dephosphorylation; inhibition, % at 5 µM; AID 1962;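 active means inhibition above the mean of all tested compounds plus 3 SD, set per screening campaign, cut at about 24% in these data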
Rpn11 confirm – confirmation of human proteasome Rpn11 inhibitors | purified human 26S proteasome, Ub4-pepOG fluorescence polarization; proteasome pretreated with epoxomicin | AID 602318 | inhibition, % at 20 µM | shares compounds with Rpn11 inh | actives 29% (n = 1,900)
MMP-2 inh – counter-screen for RPN11 inhibitors: inhibition of human MMP-2; shares compounds with Rpn11 inh; recombinant MMP-2, FRET peptide cleavage fluorescence; inhibition, % at 20 µM; actives 4% (n = 1,900); AID 602330;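 further: human MMP-2 activated beforehand with APMA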
Thrombin FP – thrombin (bovine) inhibition counter-screen. shares compounds with Rpn11 inh. bovine thrombin cleavage of Ub4-pepOG, fluorescence polarization. inhibition, % at 20 µM. actives 13% (n = 1,900). AID 602333;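 active means mean inhibition at least 40% at 20 µM, or signal 3 deviations below plate average, so some actives read negative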
Hits are given with their value; i = inactive; nt = no result shown; + = active, no number; ! = not active in a repeat. This is a sample that favours compounds with a hit; in the whole collection about 1.6% have one here. Unless noted, no stated cut-off is given here; in the data, active means inhibition above about 40%; inactive means the rest.

SMILES	PKA-R1A act	HNF4A DNA FP	CSN inh	Rpn11 inh	PKA-R2B act	TPT1 inh	Rpn11 confirm	MMP-2 inh	Thrombin FP
NS(=O)(=O)c1ccc(N=Nc2ccc(O)c3ncccc23)cc1	i	i	i	+	i	i	70	55	i
Cc1ccccc1NC(=S)NCCSc1ccc(Cl)cc1	i	i	i	i	i	i	nt	nt	nt
O=C(NCc1cccs1)c1cccc2c(-c3ccc(F)c(F)c3)coc12	nt	i	i	i	nt	nt	nt	nt	nt
CCCCCCC(=O)Nc1ccc(C(=O)N/N=C/c2cccnc2)cc1	i	i	i	i	i	i	nt	nt	nt
COc1ccc(-c2cc(NC(C)=O)c3ncc(-c4ccc(OC)c(OC)c4)n3c2)cc1OC	nt	i	i	i	nt	nt	nt	nt	nt
CNS(=O)(=O)c1ccc2nc(NC(=O)/C=C/c3ccco3)sc2c1	i	i	56	+	i	i	i	i	i
CCCCC(=O)N/N=C/c1ccc(-c2ccc([N+](=O)[O-])cc2)o1	i	i	i	i	i	i	nt	nt	nt
COc1ccc(NC(C)=O)cc1NS(=O)(=O)c1cn(C)c(=O)n(C)c1=O	i	i	i	i	i	i	nt	nt	nt
COc1ccc(/C=C/c2cccc[n+]2C)c(O)c1	i	i	i	i	i	i	nt	nt	nt
CCCCCCCCCC(=O)O	i	i	i	i	i	nt	nt	nt	nt
Cc1ccc(C2CC(c3cccs3)=NN2C(=O)CCl)cc1 (stereo unspecified)	i	i	i	+	i	i	i	i	i
N#C/C(=C\c1ccc(-c2cccc([N+](=O)[O-])c2)o1)C(=O)Nc1nc(-c2cccs2)cs1	i	i	i	+	i	i	i	i	i
COc1cc(NC(=O)CN2c3ccccc3CC2C)cc(OC)c1OC (stereo unspecified)	i	i	i	i	i	i	nt	nt	nt
O=C(CSc1nnc(CNC(=O)c2cccc(C(F)(F)F)c2)o1)NC1CCCCC1	i	i	i	i	i	i	nt	nt	nt
COCCCNc1cc(C)nc2ccccc12	i	i	i	i	i	i	nt	nt	nt
C/C(=N\NC(=O)C(=O)Nc1ccc(C)c(Cl)c1)c1ccncc1	i	i	i	+	i	i	i	i	i
Cc1cc(NC(=O)CCCn2cc([N+](=O)[O-])cn2)n(Cc2ccc(F)cc2)n1	i	i	i	i	i	i	nt	nt	nt
Cc1ccc(N2C(=O)[C@@H]3C(c4cccnc4)=NO[C@@H]3C2=O)cc1	nt	i	i	i	nt	i	nt	nt	nt
CCC(C)NC(=O)C1c2cc(OC)c(OC)cc2C(=O)N(C)C1c1cccs1 (stereo unspecified)	i	i	i	+	i	i	i	i	i
CCCCCCSc1cc(-c2nc3cc(C)ccn3c2NC2CCCCC2)ccc1OC	i	i	i	+	i	i	i	i	i
NC(=O)NC(=O)CC1S/C(=N/N=C2\CSC(=O)N2)NC1=O (stereo unspecified)	i	i	i	i	i	i	nt	nt	nt
CCCCCCSc1ccc(-c2nc3cc(C)ccn3c2NC2CCCCC2)cc1	i	i	i	+	i	nt	i	i	i
Cn1ccc2cc(NC(=O)Nc3cccnc3)ccc21	i	i	i	+	i	i	i	i	i
O=C(N/N=C/c1ccc(-c2cccc([N+](=O)[O-])c2)o1)[C@H]1C[C@@H]1c1ccccc1	i	i	i	i	i	i	nt	nt	nt
CC(C)Cc1nnc(NC(=O)Cc2cccs2)s1	i	i	i	+	i	i	81	i	i
SMILES	PKA-R1A act	HNF4A DNA FP	CSN inh	Rpn11 inh	PKA-R2B act	TPT1 inh	Rpn11 confirm	MMP-2 inh	Thrombin FP
Cc1nnc(-c2cccc(Br)c2)c2cn(-c3ccccc3Cl)nc12	i	i	i	+	i	i	i	i	i
CC1CCC2(CC1)NC(=O)N(CC(=O)Nc1sc3c(c1C(N)=O)CCC3)C2=O (stereo unspecified)	i	i	i	+	i	i	i	i	i
CCc1cc(CNC(=O)C2CCC(=O)N(CCc3ccc(OC)cc3)C2)on1 (stereo unspecified)	i	39	i	+	i	i	i	i	i
COC(=O)Cc1c(OC)ccn(CCc2c[nH]c3ccccc23)c1=O	i	i	i	i	i	i	nt	nt	nt
COc1ccc(Cc2c(-c3ccc(Cl)cc3)nc3c(C)cc(Br)cn23)c(C)c1	nt	i	i	+	nt	nt	i	i	i
COc1cccc(-c2nn(C)c3sc(C(=O)NCCCN(C)Cc4ccccc4)cc23)c1	i	i	i	+	i	i	i	i	i
O=C(COc1ccc(F)cc1)NN1C(=O)CSC1=S	i	i	i	+	i	i	i	i	i
CCC(=O)NC(c1cccs1)c1cc([N+](=O)[O-])c2cccnc2c1O (stereo unspecified)	i	i	i	+	i	i	48	i	i
COc1ccc(C2CC(c3cccs3)=NN2C(=O)COC(=O)c2cncc(Br)c2)cc1OC (stereo unspecified)	i	i	i	+	i	i	i	63	i
O=c1oc(-c2cccs2)nc2sc3c(c12)CCCC3	i	i	i	i	i	i	nt	nt	nt
O=C(C1=C(O)C(=O)N(CC2CCCO2)C1c1ccccc1F)c1ccco1 (stereo unspecified)	i	i	i	i	i	i	nt	nt	nt
CN1/C(=C\C(=O)COC(=O)Cn2nnc(-c3ccccc3)n2)C(C)(C)c2ccccc21	i	i	i	+	i	i	45	i	i
COCCCn1c(C(=O)N2CCOCC2)cc2c(=O)n3cccc(C)c3nc21	i	i	i	i	i	i	nt	nt	nt
Cc1nnc(NC(=O)CSc2nnc(CC(=O)Nc3ccccc3C)n2C)s1	i	i	i	i	i	i	nt	nt	nt
CC1(C)CC(=O)C=C(Nc2ccc(OCC(F)(F)C(F)F)cc2)C1	i	i	i	+	i	i	i	i	i
COc1cccc(C(=O)CSc2nnnn2C2CCCCC2)c1	i	i	i	i	i	i	nt	nt	nt
O=c1cc(-c2ccc(Cl)cc2)[nH][nH]1	i	i	i	+	i	i	i	i	i
C=CCOn1c(=O)c(-c2ccc(C)cc2)[n+]([O-])c2ccccc21	i	i	i	i	i	i	nt	nt	nt
Cc1cccc(OCC(=O)NNC(=O)c2cc(S(=O)(=O)N(C)C)ccc2N2CCCC2)c1	i	i	i	+	i	nt	i	i	i
COc1ccc(N2CCN(C(=O)CSc3ncccc3-c3nc4ccccc4[nH]3)CC2)cc1	i	i	i	+	i	i	i	i	i
